Key:
[1] = system: Pseudoalteromonas lipolytica; assay: Anti-biofilm activity against Pseudoalteromonas lipolytica TC8 assessed as bacterial adhesion at 200 uM incubated for 15 hrs at 20 degC by Syto 61 dye based fluorimetric assay relative to control; type: functional
Method in brief: (§1)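 Biofilm formation (adhesion) of the marine strains was measured with the Syto 61 fluorophore, using a method adapted from Leroy et al. Compounds were first screened at 200 µM, and the value is % adhesion at that concentration. EC50 values were derived from the same assay.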

Paracoccus sp. [2] = assay: Anti-biofilm activity against Paracoccus sp. 4M6 assessed as bacterial adhesion at 200 uM incubated for 15 hrs at 20 degC by Syto 61 dye based fluorimetric assay relative to control; type: functional; method in brief: as §1
Pseudoalteromonas ulvae [3] = assay: Anti-biofilm activity against Pseudoalteromonas ulvae TC14 assessed as inhibition of bacterial adhesion incubated for 15 hrs at 20 degC by Syto 61 dye based fluorescence assay; type: functional, organism-based; method in brief: as §1
[4] = system: Pseudoalteromonas lipolytica; assay: Anti-biofilm activity against Pseudoalteromonas lipolytica TC8 assessed as inhibition of bacterial adhesion incubated for 15 hrs at 20 degC by Syto 61 dye based fluorimetric assay; type: functional, organism-based; method in brief: as §1
Paracoccus sp. [5] = assay: Anti-biofilm activity against Paracoccus sp. 4M6 assessed as inhibition of bacterial adhesion incubated for 15 hrs at 20 degC by Syto 61 dye based fluorimetric assay; type: functional, organism-based; method in brief: as §1
Pseudoalteromonas ulvae [6] = assay: Growth inhibition of Pseudoalteromonas ulvae TC14 at 5 uM measured every hr for 6 hrs by turbidimetric method; type: organism-based; conditions: in vivo
Method in brief: (§2)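 Bacterial growth of TC14, TC8 and 4M6 was followed with test compounds at 100 µM. Ampicillin at 5 µM served as the reference antibiotic.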

[7] = system: Pseudoalteromonas lipolytica; assay: Growth inhibition of Pseudoalteromonas lipolytica TC8 at 5 uM measured every hr for 6 hrs by turbidimetric method; type: organism-based; conditions: in vivo; method in brief: as §2
Paracoccus sp. [8] = assay: Growth inhibition of Paracoccus sp. 4M6 at 5 uM measured every hr for 6 hrs by turbidimetric method; type: organism-based; conditions: in vivo; method in brief: as §2
Pseudoalteromonas ulvae [9] = assay: Effect on cell viability of Pseudoalteromonas ulvae TC14 at 5 uM measured after 6 hrs by resazurin dye based fluorescence assay; type: organism-based
Method in brief: (§3)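 Viability was scored with resazurin, following the same protocol as the Syto 61 antiadhesion assay. Compounds were tested at 5, 10, 20, 50, 100 and 200 µM on each strain, and the 5 and 100 µM points are the ones reported.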

[10] = system: Pseudoalteromonas lipolytica; assay: Effect on cell viability of Pseudoalteromonas lipolytica TC8 at 5 uM measured after 6 hrs by resazurin dye based fluorescence assay; type: organism-based; method in brief: as §3
Paracoccus sp. [11] = assay: Effect on cell viability of Paracoccus sp. 4M6 at 5 uM measured after 6 hrs by resazurin dye based fluorescence assay; type: organism-based; method in brief: as §3
Pseudoalteromonas ulvae [12] = assay: Anti-biofilm activity against Pseudoalteromonas ulvae TC14 assessed as bacterial adhesion at 200 uM incubated for 15 hrs at 20 degC by Syto 61 dye based fluorescence assay relative to control; type: functional; method in brief: as §1
Pseudoalteromonas ulvae [13] = assay: Growth inhibition of Pseudoalteromonas ulvae TC14 at 100 uM measured every hr for 6 hrs by turbidimetric method; type: organism-based; conditions: in vivo; method in brief: as §2
[14] = system: Pseudoalteromonas lipolytica; assay: Growth inhibition of Pseudoalteromonas lipolytica TC8 at 100 uM measured every hr for 6 hrs by turbidimetric method; type: organism-based; conditions: in vivo; method in brief: as §2
Paracoccus sp. [15] = assay: Growth inhibition of Paracoccus sp. 4M6 at 100 uM measured every hr for 6 hrs by turbidimetric method; type: organism-based; conditions: in vivo; method in brief: as §2
Pseudoalteromonas ulvae [16] = assay: Effect on cell viability of Pseudoalteromonas ulvae TC14 at 100 uM measured after 6 hrs by resazurin dye based fluorescence assay; type: organism-based; method in brief: as §3
[17] = system: Pseudoalteromonas lipolytica; assay: Effect on cell viability of Pseudoalteromonas lipolytica TC8 at 100 uM measured after 6 hrs by resazurin dye based fluorescence assay; type: organism-based; method in brief: as §3
Paracoccus sp. [18] = assay: Effect on cell viability of Paracoccus sp. 4M6 at 100 uM measured after 6 hrs by resazurin dye based fluorescence assay; type: organism-based; method in brief: as §3
[19] = Pseudoalteromonas ulvae, TC14, 15 h
[20] = Pseudoalteromonas lipolytica, TC8, 15 h
[21] = Paracoccus sp. (in: a-proteobacteria), 4M6, 15 h

EC50 (Pseudoalteromonas ulvae [3]; [19]) | EC50 [4, 20] | EC50 (Paracoccus sp. [5]; [21]) | Molecule | Activity [1] | Activity (Paracoccus sp. [2]) | Activity (Pseudoalteromonas ulvae [12]) | also measured
> 200 µM | > 200 µM | > 200 µM | COc1ccc(CCn2cc(CCCc3cn(CCc4ccc(OC)c(Br)c4)nn3)nn2)cc1Br | 50% | 49.2% |  | 
 |  |  | CC1(C)S[C@@H]2[C@H](NC(=O)[C@H](N)c3ccccc3)C(=O)N2[C@H]1C(=O)O [AMPICILLIN] |  |  |  | growth inhibition (GI) (Pseudoalteromonas ulvae [6]): Toxic; growth inhibition (GI) [7]: Toxic; growth inhibition (GI) (Paracoccus sp. [8]): Toxic; Activity (Pseudoalteromonas ulvae [9]): Toxic; Activity [10]: Toxic; Activity (Paracoccus sp. [11]): Toxic
 |  | 164 µM | COc1ccc(CCn2cc(COCc3cn(CCc4ccc(OC)c(Br)c4)nn3)nn2)cc1Br | 42.8% | 44.9% | 38.5% | 
> 200 µM | > 200 µM | > 200 µM | CN(C)CCOc1ccc(CCn2cc(CCCCc3cn(CCc4ccc(OCCN(C)C)c(Br)c4)nn3)nn2)cc1Br | 58.5% | 57.4% |  | 
> 200 µM | > 200 µM | > 200 µM | COc1ccc(CCn2cc(CCCCc3cn(CCc4ccc(OC)c(Br)c4)nn3)nn2)cc1Br |  | 50.9% |  | 
 |  | 194 µM | COc1ccc(CCn2cc(CNCc3cn(CCc4ccc(OC)c(Br)c4)nn3)nn2)cc1Br |  | 46.3% |  | 
59.9 µM | 80.3 µM | 88.3 µM | Oc1ccc(CCn2cc(CNCc3cn(CCc4ccc(O)c(Br)c4)nn3)nn2)cc1Br |  | 27.9% |  | 
> 200 µM | > 200 µM | > 200 µM | COc1ccc(CCn2cc(-c3cccc(-c4cn(CCc5ccc(OC)c(Br)c5)nn4)c3)nn2)cc1Br | 101.1% | 76.2% | 74.1% | 
 |  |  | tributyltin-oxide |  |  |  | EC50 (Pseudoalteromonas ulvae [3]): 0.7 µM; EC50 [4]: 7 µM; EC50 (Paracoccus sp. [5]): 4 µM
> 200 µM | > 200 µM | > 200 µM | CN(C)CCCOc1ccc(CCn2cc(CCCCCCc3cn(CCc4ccc(OCCCN(C)C)c(Br)c4)nn3)nn2)cc1Br | 72.3% | 84.7% | 71% | 
40.9 µM | > 200 µM | 59.9 µM | Oc1ccc(CCn2cc(-c3ccc(-c4cn(CCc5ccc(O)c(Br)c5)nn4)cc3)nn2)cc1Br |  | 31.8% | 31.1% | 
 |  | > 200 µM | CN(C)CCOc1ccc(CCn2cc(CNCc3cn(CCc4ccc(OCCN(C)C)c(Br)c4)nn3)nn2)cc1Br |  | 51.8% | 40.9% | 
> 200 µM | > 200 µM | > 200 µM | CN(C)CCOc1ccc(CCn2cc(-c3cccc(-c4cn(CCc5ccc(OCCN(C)C)c(Br)c5)nn4)c3)nn2)cc1Br | 65.1% | 66.9% | 62.2% | 
> 200 µM | > 200 µM | > 200 µM | Oc1ccc(CCn2cc(-c3cccc(-c4cn(CCc5ccc(O)c(Br)c5)nn4)c3)nn2)cc1Br | 66.5% | 61.5% | 56.8% | 
> 200 µM | > 200 µM | > 200 µM | Oc1ccc(CCn2cc(CCCCCCc3cn(CCc4ccc(O)c(Br)c4)nn3)nn2)cc1Br | 75% | 78.1% | 61.7% | 
0.9 µM | 5.1 µM | 5.1 µM | CN(C)CCOc1ccc(CCn2cc(-c3ccc(-c4cn(CCc5ccc(OCCN(C)C)c(Br)c5)nn4)cc3)nn2)cc1Br | 14.6% | 10.1% | 0% | growth inhibition (GI) (Pseudoalteromonas ulvae [13]): Toxic; growth inhibition (GI) [14]: Toxic; growth inhibition (GI) (Paracoccus sp. [15]): Toxic; Activity (Pseudoalteromonas ulvae [9]): Non-Toxic; Activity [10]: Non-Toxic; Activity (Paracoccus sp. [11]): Non-Toxic; Activity (Pseudoalteromonas ulvae [16]): Toxic; Activity [17]: Toxic; Activity (Paracoccus sp. [18]): Toxic
> 200 µM | > 200 µM | > 200 µM | CN(C)CCCOc1ccc(CCn2cc(-c3cccc(-c4cn(CCc5ccc(OCCCN(C)C)c(Br)c5)nn4)c3)nn2)cc1Br | 71.6% | 78.1% | 65.3% | 
0.4 µM | 15 µM | 3.5 µM | CN(C)CCCOc1ccc(CCn2cc(-c3ccc(-c4cn(CCc5ccc(OCCCN(C)C)c(Br)c5)nn4)cc3)nn2)cc1Br | 5.3% | 5.1% | 0.6% | growth inhibition (GI) (Pseudoalteromonas ulvae [13]): Toxic; growth inhibition (GI) [14]: Toxic; growth inhibition (GI) (Paracoccus sp. [15]): Toxic; Activity (Pseudoalteromonas ulvae [9]): Non-Toxic; Activity [10]: Non-Toxic; Activity (Paracoccus sp. [11]): Non-Toxic; Activity (Pseudoalteromonas ulvae [16]): Toxic; Activity [17]: Toxic; Activity (Paracoccus sp. [18]): Toxic
 | > 200 µM | > 200 µM | CN(C)CCCOc1ccc(CCn2cc(COCc3cn(CCc4ccc(OCCCN(C)C)c(Br)c4)nn3)nn2)cc1Br |  | 53.7% |  | 
91.8 µM |  | 146 µM | CN(C)CCOc1ccc(CCn2cc(COCc3cn(CCc4ccc(OCCN(C)C)c(Br)c4)nn3)nn2)cc1Br |  | 40.4% |  | 
> 200 µM | > 200 µM | > 200 µM | Oc1ccc(CCn2cc(CCCc3cn(CCc4ccc(O)c(Br)c4)nn3)nn2)cc1Br | 63.5% | 83.4% | 53.1% | 
> 200 µM | > 200 µM | > 200 µM | CN(C)CCOc1ccc(CCn2cc(CCCc3cn(CCc4ccc(OCCN(C)C)c(Br)c4)nn3)nn2)cc1Br | 57% | 51.5% |  | 
> 200 µM | > 200 µM | > 200 µM | CN(C)CCCOc1ccc(CCn2cc(CCCc3cn(CCc4ccc(OCCCN(C)C)c(Br)c4)nn3)nn2)cc1Br |  | 77.2% |  | 
> 200 µM | > 200 µM | > 200 µM | Oc1ccc(CCn2cc(CCCCc3cn(CCc4ccc(O)c(Br)c4)nn3)nn2)cc1Br |  | 52.4% |  | 
 |  | 198 µM | Oc1ccc(CCn2cc(COCc3cn(CCc4ccc(O)c(Br)c4)nn3)nn2)cc1Br | 50.3% | 47.8% | 40.3% | 
> 200 µM | > 200 µM | > 200 µM | CN(C)CCCOc1ccc(CCn2cc(CCCCc3cn(CCc4ccc(OCCCN(C)C)c(Br)c4)nn3)nn2)cc1Br | 89.2% | 80.7% | 66.5% | 
> 200 µM | > 200 µM | > 200 µM | CN(C)CCOc1ccc(CCn2cc(CCCCCCc3cn(CCc4ccc(OCCN(C)C)c(Br)c4)nn3)nn2)cc1Br | 54.4% | 59.5% |  | 
> 200 µM |  | > 200 µM | CN(C)CCCOc1ccc(CCn2cc(CNCc3cn(CCc4ccc(OCCCN(C)C)c(Br)c4)nn3)nn2)cc1Br |  | 56.3% | 45% | 
> 200 µM | > 200 µM | > 200 µM | COc1ccc(CCn2cc(CCCCCCc3cn(CCc4ccc(OC)c(Br)c4)nn3)nn2)cc1Br | 78.3% | 69.2% | 62.7% | 

From ChEMBL document CHEMBL4330109, “Parallel synthesis of a bis-triazoles library as psammaplin A analogues: A new wave of antibiofilm compounds?” (Bioorg Med Chem Lett, 2019)
